This note sets out measurements from ChEMBL document CHEMBL4152264, “Design, synthesis, antiproliferative activity and docking studies of quinazoline derivatives bearing 2,3-dihydro-indole or 1,2,3,4-tetrahydroquinoline as potential EGFR inhibitors” (Eur J Med Chem, 2018).

Series [1] relates to A549. The series can be described thus: Induction of apoptosis in human A549 cells at 1.09 uM after 12 hrs by acridine orange staining based fluorescence microscopic method. The series is classed as functional, cell-based. A digest of the protocol:
(§1)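 A549 cells, grown in MEM with 10% FBS, were exposed to compound for 12 h alongside an untreated control group. They were stained with acridine orange alone and viewed by inverted and fluorescence microscopy. Nuclear colour (green versus red), cell shrinkage, edge clarity, refraction and chromatin condensation were assessed visually.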

The target of series [2] is Epidermal growth factor receptor (Homo sapiens, UniProt P00533, T790M). The series is described as follows: Inhibition of wild type EGFR T790M mutant (unknown origin) using FAM-labeled peptide substrate after 10 mins by mobility shift assay.
The test system of series [3] is A549. The series can be described thus: Antiproliferative activity against human A549 cells after 72 hrs by MTT assay. In kind it is functional, cell-based. Conditions: for pIC50: A549, 72 h.
The test system of series [4] is A549. The series can be described thus: Induction of morphological changes in human A549 cells assessed as chromatin condensation at 1.09 uM after 12 hrs by acridine orange staining based fluorescence microscopic method. The series is classed as functional, cell-based. A digest of the protocol: as §1
Series [5] relates to A549. The series is described as follows: Induction of apoptosis in human A549 cells assessed as necrotic cells at 0.5 uM after 48 hrs by Annexin V-FITC/propidium iodide staining based flow cytometry (reference value: 0.51%). In kind it is functional.
The subject of a further series is PC-3. The series is described as follows: Antiproliferative activity against human PC3 cells after 72 hrs by MTT assay. In kind it is functional, cell-based. Conditions: for pIC50: PC-3, 72 h. A digest of the protocol:
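Cells grown in MEM with 10% FBS. About 4×10³ cells per well seeded and incubated 24 h at 37 °C, 5% CO₂. Compounds added at indicated final concentrations for 72 h. MTT at 5 µg/mL final for 4 h at 37 °C. Formazan dissolved in DMSO, absorbance read at 492 nm with 630 nm reference. Tested three times; IC50 is the mean of two determinations.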

In a further series the test system is MCF7. The series can be described thus: Antiproliferative activity against human MCF7 cells after 72 hrs by MTT assay. In kind it is functional, cell-based. Conditions: for pIC50: MCF7, 72 h.
The test system of series [6] is A549. The series can be described thus: Induction of morphological changes in human A549 cells assessed as cell shrinkage at 1.09 uM after 12 hrs by acridine orange staining based fluorescence microscopic method. In kind it is functional. A digest of the protocol: as §1
For series [7], the system named is A549. The series is described as follows: Induction of apoptosis in human A549 cells assessed as late apoptotic cells at 0.5 uM after 48 hrs by Annexin V-FITC/propidium iodide staining based flow cytometry (reference value: 2.07%). In kind it is functional.
In series [8] the target is Epidermal growth factor receptor (Homo sapiens, UniProt P00533). The series is described as follows: Inhibition of wild type EGFR (unknown origin) using FAM-labeled peptide substrate after 10 mins by mobility shift assay.
In series [9] the test system is A549. The series can be described thus: Induction of apoptosis in human A549 cells assessed as early apoptotic cells at 0.5 uM after 48 hrs by Annexin V-FITC/propidium iodide staining based flow cytometry (reference value: 5.61%). The series is classed as functional.
Series [10] has as its system A549. The series can be described thus: Induction of apoptosis in human A549 cells assessed as live cells at 0.5 uM after 48 hrs by Annexin V-FITC/propidium iodide staining based flow cytometry (reference value: 91.81%). The series is classed as functional.
Series [11] can be described thus: Solubility of the compound in water. The series is classed as physicochemical. Conditions: buffer.

pIC50: −log10 of the molar value. Active and inactive are the calls of the source. The calls are words filed in the database; no cut-off is given here.

Chain of Epidermal growth factor receptor (Homo sapiens, UniProt P00533, T790M) (P00533 25-1210 T790M limits assumed): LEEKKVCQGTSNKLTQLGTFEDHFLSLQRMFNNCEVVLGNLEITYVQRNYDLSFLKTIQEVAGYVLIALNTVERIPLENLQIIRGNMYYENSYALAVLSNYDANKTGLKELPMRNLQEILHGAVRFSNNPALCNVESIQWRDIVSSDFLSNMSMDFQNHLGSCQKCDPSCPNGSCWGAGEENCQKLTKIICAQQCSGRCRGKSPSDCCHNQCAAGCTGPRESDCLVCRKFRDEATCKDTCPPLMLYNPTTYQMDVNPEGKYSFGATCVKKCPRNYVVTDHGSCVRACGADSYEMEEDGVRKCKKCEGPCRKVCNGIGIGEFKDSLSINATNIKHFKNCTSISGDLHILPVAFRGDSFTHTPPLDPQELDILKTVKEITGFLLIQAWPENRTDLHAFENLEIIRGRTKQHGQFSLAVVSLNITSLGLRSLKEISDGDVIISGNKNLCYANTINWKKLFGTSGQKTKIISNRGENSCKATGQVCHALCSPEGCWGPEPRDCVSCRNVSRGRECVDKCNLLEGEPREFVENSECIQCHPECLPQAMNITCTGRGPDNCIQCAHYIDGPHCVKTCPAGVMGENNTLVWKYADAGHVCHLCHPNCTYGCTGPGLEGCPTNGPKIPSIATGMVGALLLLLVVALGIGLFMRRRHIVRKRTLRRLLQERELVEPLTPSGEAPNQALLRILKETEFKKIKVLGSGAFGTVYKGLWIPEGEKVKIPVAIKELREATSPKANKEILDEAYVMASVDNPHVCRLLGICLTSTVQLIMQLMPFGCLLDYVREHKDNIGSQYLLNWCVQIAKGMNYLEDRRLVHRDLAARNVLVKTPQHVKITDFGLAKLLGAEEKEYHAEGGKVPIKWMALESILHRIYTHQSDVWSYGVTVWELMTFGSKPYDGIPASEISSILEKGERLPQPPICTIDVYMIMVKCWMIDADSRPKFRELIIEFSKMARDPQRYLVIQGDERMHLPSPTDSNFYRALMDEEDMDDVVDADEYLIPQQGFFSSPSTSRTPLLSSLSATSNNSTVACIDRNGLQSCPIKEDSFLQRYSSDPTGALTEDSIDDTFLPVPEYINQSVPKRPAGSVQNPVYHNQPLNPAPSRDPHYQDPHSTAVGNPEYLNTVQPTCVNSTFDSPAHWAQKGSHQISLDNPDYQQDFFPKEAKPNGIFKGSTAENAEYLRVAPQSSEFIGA
Chain of Epidermal growth factor receptor (Homo sapiens, UniProt P00533) (P00533 whole entry): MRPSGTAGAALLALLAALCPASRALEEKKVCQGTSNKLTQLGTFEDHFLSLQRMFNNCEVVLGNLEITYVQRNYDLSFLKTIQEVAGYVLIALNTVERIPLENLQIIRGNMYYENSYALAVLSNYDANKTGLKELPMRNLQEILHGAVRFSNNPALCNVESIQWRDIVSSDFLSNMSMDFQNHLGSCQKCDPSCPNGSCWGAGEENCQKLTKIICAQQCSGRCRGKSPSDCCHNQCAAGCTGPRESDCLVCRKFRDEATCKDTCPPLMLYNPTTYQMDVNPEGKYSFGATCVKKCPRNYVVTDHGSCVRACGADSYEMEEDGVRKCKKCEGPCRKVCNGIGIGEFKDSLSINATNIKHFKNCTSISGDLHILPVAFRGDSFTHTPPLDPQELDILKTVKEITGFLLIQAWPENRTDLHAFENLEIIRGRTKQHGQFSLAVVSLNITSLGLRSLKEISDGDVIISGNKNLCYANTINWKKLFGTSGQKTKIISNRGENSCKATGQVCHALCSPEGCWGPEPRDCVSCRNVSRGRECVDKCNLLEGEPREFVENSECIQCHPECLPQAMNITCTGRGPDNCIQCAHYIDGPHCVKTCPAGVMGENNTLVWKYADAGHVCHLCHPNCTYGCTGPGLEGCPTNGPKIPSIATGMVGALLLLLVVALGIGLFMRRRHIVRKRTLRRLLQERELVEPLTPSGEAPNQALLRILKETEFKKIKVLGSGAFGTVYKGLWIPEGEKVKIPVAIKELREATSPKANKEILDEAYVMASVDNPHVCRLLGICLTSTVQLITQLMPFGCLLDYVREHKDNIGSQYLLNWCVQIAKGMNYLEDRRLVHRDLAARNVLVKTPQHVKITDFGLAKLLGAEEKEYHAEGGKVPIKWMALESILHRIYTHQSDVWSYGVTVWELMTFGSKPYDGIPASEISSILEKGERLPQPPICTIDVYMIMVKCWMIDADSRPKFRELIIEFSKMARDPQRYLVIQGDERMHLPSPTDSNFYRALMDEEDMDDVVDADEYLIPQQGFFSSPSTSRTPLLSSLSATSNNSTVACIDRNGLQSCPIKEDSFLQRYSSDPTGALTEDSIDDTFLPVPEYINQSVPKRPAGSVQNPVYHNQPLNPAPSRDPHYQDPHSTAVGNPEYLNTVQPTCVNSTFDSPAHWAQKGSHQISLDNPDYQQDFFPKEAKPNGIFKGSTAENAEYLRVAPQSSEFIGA

For the compound `CN(C)C/C=C/C(=O)Nc1cc2c(N3CCc4ccccc43)ncnc2cc1O[C@@H]1CCOC1`, the result in the series with A549 [1], with A549 [4] and with A549 [6] was Active. The pIC50 in series [2] is 7.59; in the series with A549 [3] it was 5.96; with PC-3, 5.91; in the series on MCF7, 5.87; in series [8], 8.30. The Activity result is “Dose-dependent effect” in the series on A549 [3]; 0.81% with A549 [5]; “Dose-dependent effect” in the series on PC-3; “Dose-dependent effect” with MCF7; 4.59% in the series on A549 [7]; 14.59% in the series with A549 [9]. For the same compound, the Activity with A549 [10] came out at 80.01%.
In the case of `C/C=C/C(=O)Nc1cc2c(N3CCc4ccccc43)ncnc2cc1O[C@@H]1CCOC1`, the pIC50 was 6.72 in series [2]; 5.58 in the series on A549 [3]; 5.28 in the series with PC-3; 5.31 in the series on MCF7; 7.54 in [8]. In addition, the solubility result in [11] is “Insoluble”.
Take `CCC/C=C/C(=O)Nc1cc2c(N3CCCc4ccccc43)ncnc2cc1OC`: the pIC50 in series [2] was 6.79; with A549 [3], 5.74; with PC-3 it was 5.65; in the series with MCF7, 5.92; in [8] it was 7.48. In series [11], the solubility result is “Insoluble”.
As to `CN(C)C/C=C/C(=O)Nc1cc2c(Nc3ccc(F)c(Cl)c3)ncnc2cc1O[C@@H]1CCOC1`, the Activity in the series on A549 [5] was determined as 0.86%; in the series on A549 [7], 4.27%; with A549 [9], 13.53%; in the series with A549 [10], 81.34%. This compound also gave a pIC50 with PC-3 of 5.60.
Regarding `COc1cc2ncnc(N3CCCc4ccccc43)c2cc1NC(=O)/C=C/CN(C)C`, the pIC50 is 6.97 in series [2]; 5.78 in the series on A549 [3]; 5.76 with PC-3; 5.75 in the series with MCF7; 7.14 in series [8].
With `CC/C=C/C(=O)Nc1cc2c(N3CCc4ccccc43)ncnc2cc1OC`, the pIC50 in [2] is 6.73; in the series with A549 [3], 5.61; in the series on PC-3 it was 5.23; in the series on MCF7, 5.39; in series [8] it was 7.77. In addition, in [11], the solubility result is “Insoluble”.
In the case of `COc1cc2ncnc(N3CCc4ccccc43)c2cc1NC(=O)/C=C/CN1CCC(CO)CC1`, the pIC50 in [2] is 7.68; in the series on A549 [3], 5.70; in the series with PC-3, 5.58; in the series on MCF7, 5.58; in [8], 8.40.
